Data reported in ChEMBL document CHEMBL3877250, “Design, synthesis, and biological evaluation of (2E)-(2-oxo-1, 2-dihydro-3H-indol-3-ylidene)acetate derivatives as anti-proliferative agents through ROS-induced cell apoptosis” (Eur J Med Chem, 2016).

Legend:
[1] = Cytotoxicity against human L02 cells after 72 hrs by CCK-8 assay; type: toxicity, cell-based
Method in brief: (§1)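 Cells kept in RPMI 1640 with 10% heat-inactivated fetal calf serum and 1% streptomycin/penicillin at 37 °C, 5% CO2. After compound exposure, CCK-8 was added and cells were incubated 4 h at 37 °C, then absorbance was read at 450 nm. Viability is relative to untreated cells (100%). IC50 comes from nonlinear regression, mean of three separate determinations. Single-concentration screen at 20 µM.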

[2] = Cytotoxicity against human HL60 cells after 72 hrs by CCK-8 assay; type: functional, cell-based; settings: HL-60, 72 h; method in brief: as §1
[3] = Cytotoxicity against human MDA-MB-231 cells assessed as growth inhibition at 20 uM after 72 hrs by CCK-8 assay; type: functional; settings: MDA-MB-231, 72 h, read-out: GI; method in brief: as §1
[4] = Cytotoxicity against human OVCAR3 cells assessed as growth inhibition at 20 uM after 72 hrs by CCK-8 assay; type: functional; settings: OVCAR-3, 72 h, read-out: GI; method in brief: as §1
[5] = Cytotoxicity against human L02 cells assessed as growth inhibition at 20 uM after 72 hrs by CCK-8 assay; type: toxicity, cell-based; settings: read-out: GI; method in brief: as §1
[6] = Cytotoxicity against human HCT116 cells assessed as growth inhibition at 20 uM after 72 hrs by CCK-8 assay; type: functional; settings: HCT-116, 72 h, read-out: GI; method in brief: as §1
[7] = Antitumor activity against human HepG2 cells assessed as growth inhibition at 20 uM after 72 hrs by CCK-8 assay; type: functional; settings: HepG2, 72 h, read-out: GI; method in brief: as §1
[8] = Cytotoxicity against human SK-BR-3 cells assessed as growth inhibition at 20 uM after 72 hrs by CCK-8 assay; type: functional; settings: SK-BR-3, 72 h, read-out: GI; method in brief: as §1
[9] = Cytotoxicity against human HL60 cells assessed as growth inhibition at 20 uM after 72 hrs by CCK-8 assay; type: functional; settings: HL-60, 72 h, read-out: GI; method in brief: as §1
[10] = Cytotoxicity against human Saos2 cells assessed as growth inhibition at 20 uM after 72 hrs by CCK-8 assay; type: functional; settings: SAOS-2, 72 h, read-out: GI; method in brief: as §1
[11] = Cytotoxicity against human SW480 cells assessed as growth inhibition at 20 uM after 72 hrs by CCK-8 assay; type: functional; settings: SW480, 72 h, read-out: GI; method in brief: as §1
[12] = Cytotoxicity against human L02 cells; type: toxicity, cell-based

SMILES	IC50 at 72 h [1]	IC50 [2]	inhibition of growth at 20 µM [3]	inhibition of growth at 20 µM [4]	inhibition at 72 h, 20 µM [5]	inhibition of growth at 20 µM [6]	inhibition of growth at 20 µM [7]	inhibition of growth at 20 µM [8]	inhibition of growth at 20 µM [9]	inhibition of growth at 20 µM [10]	inhibition of growth at 20 µM [11]	IC50 [12]
CC(C)(C)OC(=O)/C=C1/C(=O)Nc2ccc([N+](=O)[O-])cc21	3.82 µM	9.86 µM	86.9%	55.6%	62%	88.1%	88.2%	87.9%	86.6%	82.8%	77.9%	
CN1C(=O)/C(=C/C(=O)O)c2ccccc21		83.7 µM										
CN1C(=O)/C(=C/C(=O)Oc2ccccc2)c2ccccc21	22.7 µM	10.2 µM										
CC(C)(C)OC(=O)/C=C1/C(=O)N(Cc2ccccc2)c2ccccc21	5.03 µM	13.8 µM	87.1%	58.9%	62%	87.9%	88%	88%	91.7%	82.1%	78.4%	
CCOC(=O)/C=C1\C(=O)Nc2ccccc21		> 100 µM										
CC(C)(C)OC(=O)/C=C1/C(=O)Nc2ccc(OC(F)(F)F)cc21	4.04 µM	4.48 µM	86.9%	59%	61.3%	87.7%	88.4%	88.1%	95.9%	80.1%	77.8%	
COC(=O)/C=C1/C(=O)Nc2ccccc21	7.05 µM	4.18 µM	86.8%	54.4%	61.5%	87%	88%	86.7%	81.5%	78.6%	78.1%	
CNC(=O)/C=C1/C(=O)N(C)c2ccccc21	19.1 µM	10.7 µM										
CCCCc1ccc2c(c1)/C(=C\C(=O)OC(C)(C)C)C(=O)N2	4.4 µM	6.19 µM	87.7%	60.2%	63.7%	89%	90.3%	87.8%	94.7%	84.2%	78.3%	
CCN(CC)CCNC(=O)c1c(C)[nH]c(/C=C2\C(=O)Nc3ccc(F)cc32)c1C [SUNITINIB]	4.62 µM	4.95 µM										
CC(C)c1ccc2c(c1)/C(=C\C(=O)OC(C)(C)C)C(=O)N2	3.36 µM	5.29 µM	87.7%	59.7%	63.8%	89.4%	90.5%	88.5%	94.4%	82.8%	78.5%	
COc1cccc2c1NC(=O)/C2=C/C(=O)OC(C)(C)C		9.68 µM	86.7%	57.1%	61.6%	87.6%	87.3%	87.7%	84.2%	81.1%	77.8%	
CC(C)(C)OC(=O)CC1C(=O)Nc2ccccc21 (stereo not drawn)	> 100 µM	> 100 µM	3.7%	6.4%	0.1%	1.7%	1.2%	22.6%	0.5%	1.5%	8.8%	
O=C(O)/C=C1/C(=O)Nc2ccccc21	> 100 µM	> 100 µM	1%	13.4%	3.3%	-0.7%	3%	17.9%	0.9%	8.9%	6.4%	
CC(C)(C)OC(=O)CC1C(=O)Nc2ccc(Cl)cc21 (stereo not drawn)		81.1 µM										
CCOC(=O)/C=C1/C(=O)Nc2ccccc21	4.23 µM	4.83 µM	86.9%	57.3%	63.9%	89.3%	90.2%	85.5%	77.7%	81.4%	78.3%	
COc1ccc2c(c1)NC(=O)/C2=C/C(=O)OC(C)(C)C	4.34 µM	9.15 µM	87.1%	57.9%	63.6%	89.5%	88.3%	87%	91.6%	83.2%	78.8%	
Cc1c(Cl)ccc2c1NC(=O)/C2=C/C(=O)OC(C)(C)C	6.26 µM	3.64 µM	87.3%	57.4%	64.3%	89.9%	69.7%	87.9%	82.9%	82.6%	77.2%	
CC(=O)O[C@H]1C(=O)[C@@]2(C)[C@H]([C@H](OC(=O)c3ccccc3)[C@]3(O)C[C@H](OC(=O)[C@H](O)[C@@H](NC(=O)c4ccccc4)c4ccccc4)C(C)=C1C3(C)C)[C@]1(OC(C)=O)CO[C@@H]1C[C@@H]2O [PACLITAXEL]			85.1%	58.5%	61.5%	88.9%	89.4%	72.1%	71%	77.4%	76.4%	
CN1C(=O)/C(=C/C(=O)Oc2ccc3ccccc3c2)c2ccccc21	46.6 µM	23.8 µM										
COc1ccc(OC(=O)/C=C2/C(=O)N(C)c3ccccc32)cc1	23.5 µM	10.6 µM										
CC(C)(C)OC(=O)/C=C1/C(=O)Nc2c(Cl)cccc21	4.8 µM	6.12 µM	87.4%	59.3%	64%	89.5%	88.1%	88.2%	93.7%	82.4%	78%	
COC(=O)CC1C(=O)Nc2ccccc21 (stereo not drawn)	> 100 µM	114 µM										
CN1C(=O)/C(=C/C(=O)OC(C)(C)C)c2ccccc21	4.32 µM	2.76 µM	86.6%	57.1%	61.4%	87.5%	88.4%	87.6%	94.7%	81.9%	77.8%	12.2 µM
CN1C(=O)/C(=C/C(=O)Oc2ccc(Cl)cc2)c2ccccc21		12.2 µM										
CN1C(=O)C(CC(=O)OC(C)(C)C)c2ccccc21 (stereo not drawn)	> 100 µM	93.1 µM										
Cc1ccc2c(c1)/C(=C\C(=O)OC(C)(C)C)C(=O)N2	2.68 µM	5 µM	87.8%	59.5%	63.9%	89.4%	90.3%	88%	94.6%	83.7%	79%	
COc1ccc2c(c1)/C(=C\C(=O)OC(C)(C)C)C(=O)N2	3.82 µM	6.19 µM	87.6%	59%	63.7%	89.6%	90.1%	87.7%	94.2%	82%	78.7%	
